KCNK3 inh: human KCNK3 channel inhibition, primary screen | AID 602410 | 0.84% of 340,000 active | CHO-KCNK3 thallium flux, FluxOR fluorescence; active compounds read low | B-score at 10 µM | O14649;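 active = B-score under library mean minus 4 SD, starting fluorescence ratio at most library mean plus 5 SD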;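 note: more negative B-score means stronger inhibition of thallium flux through KCNK3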
KCC2 mod: KCC2 (human) Cl- transport modulation; KCC2 cells, thallium flux FluoZin-2 fluorescence; B-score of Tl+ flux slope (higher = more flux/activation; lower = inhibition) at 10 µM; 2.2% of 190,000 active; AID 1456;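 active = thallium flux slope and its plate-corrected score both differing from the plate sample mean at a set confidence after two filtering rounds, in either direction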;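 note: slope of fluorescence scaled to starting intensity during 10 to 20 s after thallium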
KCNQ1 pot: potentiators or activators of human KCNQ1 potassium channel; 0.35% of 310,000 active; P51787; AID 2648; CHO-K1 KCNQ1, thallium flux FluxOR fluorescence; active compounds read high; B-score at 10 µM;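 active = fluorescence ratio B-score, a plate-corrected score, at least three library SD, with initial intensity B-score within 5 SD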
Target sequence (P51787 whole entry, looked up): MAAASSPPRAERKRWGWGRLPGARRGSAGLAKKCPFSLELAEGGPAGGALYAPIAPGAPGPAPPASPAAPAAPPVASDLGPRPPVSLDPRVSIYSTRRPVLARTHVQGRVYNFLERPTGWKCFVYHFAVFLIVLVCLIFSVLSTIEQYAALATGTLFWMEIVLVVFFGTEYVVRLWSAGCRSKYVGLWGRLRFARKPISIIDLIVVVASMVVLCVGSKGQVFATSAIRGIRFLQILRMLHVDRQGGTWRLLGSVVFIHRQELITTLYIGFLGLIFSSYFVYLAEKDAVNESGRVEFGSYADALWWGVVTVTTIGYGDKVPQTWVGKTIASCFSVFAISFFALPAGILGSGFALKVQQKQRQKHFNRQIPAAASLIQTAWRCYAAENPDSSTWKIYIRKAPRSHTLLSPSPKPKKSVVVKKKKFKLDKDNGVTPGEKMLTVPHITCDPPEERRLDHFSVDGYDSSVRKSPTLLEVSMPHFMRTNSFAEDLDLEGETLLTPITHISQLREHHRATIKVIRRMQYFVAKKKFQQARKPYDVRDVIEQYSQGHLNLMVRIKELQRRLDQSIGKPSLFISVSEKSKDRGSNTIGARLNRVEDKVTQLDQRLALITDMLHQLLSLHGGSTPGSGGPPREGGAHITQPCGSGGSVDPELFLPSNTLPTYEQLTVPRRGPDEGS
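Test system: CHO-K1 cells stably expressing KCNQ1 / Medium: assay buffer / Also added: depolarizing K+/Tl+ stimulus, K2SO4 and Tl2SO4 each 12.5 mM in 5x stock / Incubation: 90 min dye loading and 20 min compound exposure, both at room temperature / Signal: thallium influx via FluxOR fluorescence, kinetic imaging / Evaluation: B score of baseline-normalized fluorescence ratio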
hERG rescue: compounds protecting human hERG from proarrhythmic drug block. AID 1511. 0.51% of 310,000 active. CHO-hERG, FluxOR thallium flux, dofetilide IC70 present. activation (rescue from dofetilide block), less the hit threshold, % at 10 µM;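 active = activation above the mean of controls blocked by dofetilide plus 5 SD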;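 note: thallium influx through hERG after potassium depolarization seen as dye fluorescence rise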
KCNK9 inh: inhibitors of human KCNK9 two-pore domain potassium channel. B-score at 10 µM. 1.2% of 310,000 active. Q9NPC2. HEK293 KCNK9, FluxOR thallium flux fluorescence; active compounds read low. AID 488922;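 active = ratio B-score over 3 SD below the library mean, with starting fluorescence within 5 SD of its mean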;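 note: negative B-score means less thallium flux so channel inhibition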
KCNQ1 inh: human KCNQ1 channel inhibition. P51787. CHO-K1 KCNQ1, FluxOR thallium flux fluorescence; active compounds read high. B-score at 10 µM. 1.3% of 310,000 active. AID 2642;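 active = compounds whose thallium flux B-score, printed positive for inhibition, exceeds three library SD while starting fluorescence stays within three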;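 note: channel opened by potassium depolarization with thallium stimulus after 20 min compound exposure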
KCC2 secondary: KCC2 (human) modulation, secondary assay. HEK293-KCC2, thallium flux, FluoZin2 fluorescence; active compounds read high. 15% of 3,700 active. shares compounds with KCC2 mod. normalised thallium flux (F/F0 slope) at 10 µM. AID 1713;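 active = thallium flux slope above the same plate's solvent-only control mean plus 3 SD; inconclusive = the two replicate wells disagree; inactive = no significant difference from solvent-only control wells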
KCC2 bumet counter: thallium flux despite bumetanide block in KCC2 cells, secondary assay 3; normalized thallium flux at 10 µM; shares compounds with KCC2 mod; AID 1714; 49% of 3,700 active; HEK293-KCC2 + bumetanide/ouabain, thallium flux FluoZin2; active compounds read high;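 active = thallium entry rate above the same plate's blocked-transporter control wells by more than 3 SD; inconclusive = the two repeat wells disagree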;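 note: raw slope of fluorescence over initial fluorescence between 10 and 20 s after thallium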
KCC2 sec2: confirmation of human KCC2 transport modulators. shares compounds with KCC2 mod. HEK293-KCC2, thallium flux FluoZin2 fluorescence; actives lie on both sides; F/F0 rise rate, 10–20 s post-thallium. normalized thallium flux at 10 µM. 23% of 3,700 active;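 active = thallium flux slope more than 3 SD above or below the plate's solvent-only control mean, mostly below; inconclusive = the two repeat wells disagreed; inactive = no significant shift from solvent-only controls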;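 note: raw slope with 0.1% DMSO as baseline and bumetanide as block control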
HEK293 Tl flux: parental HEK flux effect, counter-screen | HEK293 parental cells, thallium flux FluoZin2, ouabain; baseline-ratio fluorescence slope, 10–20 s after thallium | shares compounds with KCC2 mod | thallium flux rate (normalised fluorescence) at 10 µM | 46% of 3,700 active | AID 1716;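 active = thallium flux rate significantly above the same plate's solvent-only control wells, beyond their mean plus 3 SD; inconclusive = the two replicate wells gave conflicting results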
KCC2 retest ouab: confirmation of human KCC2 modulators with ouabain; raw Tl+ flux slope (below DMSO = inhibition, above = activation) at 10 µM; HEK293-KCC2, thallium flux FluoZin2 fluorescence; bidirectional: low = inhibitor, high = activator; 48% of 3,700 active; shares compounds with KCC2 mod; AID 1717;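 active = thallium flux slope beyond 3 SD from same-plate DMSO control mean in most replicates, usually higher, sometimes lower; inconclusive = repeat tests gave conflicting results; inactive = no significant difference from controls in most replicates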;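 note: slope of initial-normalized fluorescence between seconds 10 and 20 after thallium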
HEK counter2: counter-screen for KCC2 modulators: effect in parental HEK293 cells. 33% of 3,700 active. shares compounds with KCC2 mod. thallium flux FluoZin-2 fluorescence slope. thallium flux slope at 10 µM;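 active = thallium flux slope above the same plate's solvent-control mean plus 3 SD in both duplicate wells; inconclusive = duplicate wells that disagreed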;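 note: run without ouabain in cells lacking the KCC2 cotransporter; slope of fluorescence scaled to its starting value between 10 and 20 s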
The depositor's hits bear a star; i = inactive; ? = inconclusive; nt = no result given. Only some compounds are listed: those with a hit (about 4.1% of all), similar ones and a draw of the others.

SMILES | KCNK3 inh | KCC2 mod | KCNQ1 pot | hERG rescue | KCNK9 inh | KCNQ1 inh | KCC2 secondary | KCC2 bumet counter | KCC2 sec2 | HEK293 Tl flux | KCC2 retest ouab | HEK counter2
Cc1onc(-c2ccccc2)c1C(=O)NC1CCC(C)CC1 (configuration not stated) | i | nt | nt | nt | nt | nt | nt | nt | nt | nt | nt | nt
CCc1ccc(N2CC(C(=O)NC3CCCCC3C)CC2=O)cc1 (configuration not stated) | i | nt | i | -9.7 | i | i | nt | nt | nt | nt | nt | nt
COc1cc(/C=C(\C#N)C(=O)NCCc2ccccc2)cc(OC)c1O | i | -6.22* | i | -9.3 | i | i | 0.00558 | 3.98e-05* | 0.0198* | 0.00444* | 0.00912* | ?
Oc1ccc(Cl)cc1C1=NNC(c2cccs2)C1 (configuration not stated) | i | 68.4* | 20* | 6.2* | i | i | 0.00995 | 0.0979* | ? | 0.0612* | 0.0771* | 0.0231*
C/C(=N\NC(=S)NC(C)C)c1ccccc1 | i | 5.76* | i | -11.9 | i | i | ? | 0.0204* | 0.0283 | 0.00945* | 0.0459* | ?
CCCc1cc(C(=O)Nc2sc(C)c(CC)c2C#N)no1 | i | 9.68* | i | -16.2 | i | i | 0.0116 | 0.0261* | 0.0374 | 0.0205* | 0.0295* | 0.0132*
O=c1cc(-c2ccccc2)nc2nc(SCc3ccccc3)[nH]n12 | i | nt | i | -2.6 | i | i | 0.00897 | 0.00675 | 0.0292 | 0.0073 | 0.0148* | 0.0099
Cc1ccc(/C=N/NC(=O)Cc2ccc(O)cc2)s1 | i | nt | i | -13.5 | i | i | nt | nt | nt | nt | nt | nt
CCC1=NN2C(=N)/C(=C\c3cccn3-c3ccc(C)c(C)c3)C(=O)N=C2S1 | i | 7.02* | i | -13.5 | i | i | 0.00624 | 0.0482* | 0.0487* | 0.0366* | 0.0425* | 0.034*
Cc1ccc(C)c(N2CCN(S(=O)(=O)c3ccc(-c4cc(C)no4)s3)CC2)c1 | i | nt | i | -8.8 | i | i | nt | nt | nt | nt | nt | nt
CCOC(=O)N/N=C(\CCC(=O)O)c1cccs1 | i | 7.24* | i | -14.0 | i | i | 0.00944 | 0.00586 | 0.0332 | 0.00751 | 0.02 | 0.0105
CC(C)c1nc2c(c(=O)c3ccccc3n2C)c(=O)n1CCc1ccccc1 | i | -4.38* | i | -10.0 | i | i | 0.00999 | 0.022* | 0.0316 | 0.0124* | 0.0207 | 0.0106
COc1ccc(CNn2c(-c3cccc(C)c3)nc3ccccc3c2=O)cc1OC | i | nt | i | -12.4 | i | i | 0.00937 | 0.00605 | 0.03 | 0.0075 | 0.0205 | 0.0101
CC(C)(C)OC(=O)NCCCCCc1nnc(SCc2ccccc2)o1 | i | -1.6 | i | -6.8 | i | i | nt | nt | nt | nt | nt | nt
CCN(CC)C(=O)Cn1c(=O)n(CC(=O)N2CCCCC2)c(=O)c2sccc21 | i | nt | i | -15.0 | i | i | nt | nt | nt | nt | nt | nt
CC(=O)Nc1ccc(S(=O)(=O)N2CCSC2c2ccco2)cc1 (configuration not stated) | i | nt | i | -10.1 | i | i | nt | nt | nt | nt | nt | nt
Cc1ccc(Cc2c[nH]c(=S)s2)cc1 | i | 194* | 38* | 26.6* | i | i | ? | 0.143* | 0.109* | 0.112* | 0.136* | 0.0994*
CCc1nnc(NC(=O)c2ccncc2)s1 | i | 0.0234 | i | -5.4 | i | i | nt | nt | nt | nt | nt | nt
O=C(NNC(=S)NC(=O)c1ccccc1[N+](=O)[O-])c1ccc(Cl)cc1Cl | i | 4.95* | i | -4.1 | i | i | 0.0108 | 0.0155* | 0.0307 | 0.0136* | ? | 0.0112
O=C(Nc1cccnc1Cl)c1cc(-c2cccc(O)c2)on1 | i | nt | i | -9.1 | i | i | nt | nt | nt | nt | nt | nt
CCCOc1nc2ccccc2cc1/C=C/C(=O)O | i | -0.505 | i | -8.2 | i | i | nt | nt | nt | nt | nt | nt
CCOC(=O)C1=C(C(=O)OCC)N(CC2CCCCC2)CCC1=O | i | nt | nt | nt | nt | nt | nt | nt | nt | nt | nt | nt
Cc1cc(C)cc(C(=O)Nc2ccc(NC(=O)c3cccs3)cc2)c1 | i | nt | i | -6.5 | i | i | nt | nt | nt | nt | nt | nt
CCCCC[C@@H](/C=C/C1C(=O)C=C[C@H]1C/C=C\CCCC(=O)OC)OC(C)=O (some centres not stated) | i | nt | nt | nt | nt | nt | nt | nt | nt | nt | nt | nt
C=CCN(CC=C)C(=S)NC(=O)/C=C/c1ccc(OC)cc1 | i | 73.8* | i | 12.5* | i | i | 0.0105* | 0.136* | 0.0963* | 0.111* | 0.109* | 0.0868*
SMILES | KCNK3 inh | KCC2 mod | KCNQ1 pot | hERG rescue | KCNK9 inh | KCNQ1 inh | KCC2 secondary | KCC2 bumet counter | KCC2 sec2 | HEK293 Tl flux | KCC2 retest ouab | HEK counter2
O=C(N/N=C/C1CC=CCC1)c1cc2ccccc2cc1O (configuration not stated) | i | 4.44* | i | -5.3 | i | i | ? | 0.0285* | 0.0358 | 0.0154* | ? | 0.0121*
CCCn1c(N)c(N(CCOC)C(=O)c2ccc(N(C)S(=O)(=O)c3ccc(C)cc3)cc2)c(=O)[nH]c1=O | i | nt | i | -6.9 | i | i | nt | nt | nt | nt | nt | nt
CCOC(=O)N1CCN(C(=O)c2ccc3c(=O)n(CCC4=CCCCC4)c(=S)[nH]c3c2)CC1 | i | nt | i | -6.8 | i | i | nt | nt | nt | nt | nt | nt
Cc1cc(=O)c2cc(Cl)ccc2[nH]1 | i | -0.512 | i | -4.9 | i | i | nt | nt | nt | nt | nt | nt
Cc1ccc(Cc2cnc(N3C(=N)SC(C)C3=O)s2)cc1 (configuration not stated) | i | 10.6* | i | -13.7 | i | i | 0.012 | 0.0303* | 0.0347 | 0.0183* | 0.0303* | 0.0106
COc1ccccc1/C(C)=N/NC(=S)NCc1ccccc1 | i | 6.88* | i | -8.4 | i | i | 0.00669 | 0.0155* | 0.0315 | 0.0152* | ? | 0.014*

Bioassay records as filed in PubChem BioAssay.
